Bioassay records from PubChem BioAssay.
Most compounds without a hit are left out; they make up all but 4.1% or so of the library.
AHR act: activates the human aryl hydrocarbon receptor; AHR-responsive luciferase reporter cells, luminescence; 320,000 compounds, 2.5% hits; activation, % at 5 µM; P35869; in the data active = activation above about 47%;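 note: 0% = vehicle wells and 100% = reference agonist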
H9c2 TAG inh: inhibitors of triacylglycerol accumulation. H9c2 cells, Nile Red lipid (TAG) fluorescence; cells loaded with 200 µM oleic acid. inhibition, % at 12.5 µM. 230,000 compounds, 0.66% hits. AID 651582;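 active = pattern-corrected inhibition of lipid staining of at least 50% with the nuclear-stain viability signal not falling by more than 50%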;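 note: 0% = DMSO wells and 100% = triacsin C control wells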
Efflux pump inh: blocks antifungal efflux pumps in multiplex yeast assay; 330,000 compounds, 0.44% hits; S. cerevisiae Candida pump triplex, Nile Red efflux; AID 485275; inhibition, % at 10 µM;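 active = plate passing quality check with inhibition over a set limit, or well fluorescence over plate mean plus 4 SD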;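 note: Nile Red retained in pooled yeast measured as flow cytometry median fluorescence; 0% = buffer negative control and 100% = Enniatin B positive control; higher means more Nile Red kept so more efflux inhibition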
TbMetRS inhib: Trypanosoma brucei MetRS inhibition; purified T. brucei MetRS, ATP depletion, Kinase-Glo luminescence; inhibition, % at 11.9 µM; 360,000 compounds, 0.4% hits;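 active = inhibition above a per-plate cutoff of the control wells' mean inhibition plus 3 SD, cut at about 5.5% in these data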;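 note: 0% = DMSO wells median and 100% = median of wells with control inhibitor compound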
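technique = Kinase-Glo luminescence, ATP depletion format | system = purified MetRS (methionyl-tRNA synthetase) enzyme from Trypanosoma brucei | timing = 15 min preincubation, 2 h reaction, all 25 °C | evaluation = percent inhibition versus plate control medians | dosing = single dose, 11.9 µM final nominal, 0.9% final DMSO | also added = substrates ATP, L-methionine and bulk Escherichia coli tRNA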
SMARCA2 activ: SMARCA2 function activation, primary screen; MG213 cells, MMTV-luciferase reporter, dexamethasone, overnight; activation, % at 9.1 µM; 370,000 compounds, 1% hits; AID 652017; in the data active = activation above about 7.8%;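 note: 0% = vehicle wells and 100% = reference activator wells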
TbMetRS confirm: Trypanosoma brucei MetRS inhibition confirmed. T. brucei MetRS enzyme, luminescence (ATP depletion). shares compounds with TbMetRS inhib. 1,400 compounds, 93% hits. inhibition, % at 11.9 µM; in the data active = inhibition above about 7%
Jurkat cytotox: kills Jurkat cells in T. brucei MetRS counterscreen | 1,400 compounds, 12% hits | inhibition, % at 8.3 µM | Jurkat cells viability, ATP luminescence | shares compounds with TbMetRS inhib | AID 624413; in the data active = inhibition above about 15%;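 note: 0% = vehicle and 100% = reference inhibitor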
Tb MetRS inh FP: inhibits T. brucei methionyl tRNA synthetase in orthogonal FP test. shares compounds with TbMetRS inhib. purified T. brucei MetRS, fluorescence polarization. inhibition, % at 11.9 µM. 1,400 compounds, 44% hits. AID 651607; in the data active = inhibition above about 17%;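 note: 0% = vehicle wells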
* marks the source's active call; other numbers are inactive results; · = no result shown.

SMILES	AHR act	H9c2 TAG inh	Efflux pump inh	TbMetRS inhib	SMARCA2 activ	TbMetRS confirm	Jurkat cytotox	Tb MetRS inh FP
OC(c1cccc(Cl)c1)c1ncc(-c2ccc3ccccc3c2)[nH]1 (stereo not drawn)	·	3	·	42*	4	74*	8	47*
O=C1CC(c2cccc(Cl)c2)Cc2nc(N3CCN(c4ccccc4)CC3)ncc21 (stereo not drawn)	2	34	0	0	1	·	·	·
Cc1ccc(NC(=O)CN(C)C(=O)c2ccc(-n3cncn3)c([N+](=O)[O-])c2)cc1	1	2	0	10*	1	38*	-1	16
CCC1CCCN1Cn1cnc2c([nH]c3ccc(Cl)cc32)c1=O (stereo not drawn)	8	·	0	5.8*	9.7*	18*	4	-2
COC(=O)[C@]12C[C@H](CC(=O)N3CCCC3)C(=O)N(CCC3=CCCCC3)C1=C[C@H](C1CCCC1)O[C@@H]2C	·	·	·	·	1	·	·	·
O=C(Nc1ccccc1)c1ccc(=O)n(Cc2cccc(Cl)c2)c1	21	2	0	43*	-5	58*	6	28*
COc1ccc(CN=C2Nc3ccccc3CS2)cc1	3	·	0	7.7*	3	25*	4	3
COC(=O)C1CN(Cc2ccccc2)CCS(=O)(=O)N1Cc1ccc(OC)cc1 (stereo not drawn)	·	·	·	·	1	·	·	·
CCCc1cc(=O)oc2cc(C)cc(OCC(=O)NC(Cc3c[nH]c4ccc(O)cc34)C(=O)O)c12 (stereo not drawn)	-1	·	0	7.0*	0	12*	-3	-1
CCOC(=O)Cc1nc(N2CCN(CCO)CC2)c2c(C)c(C(=O)OCC)sc2n1	·	·	·	·	-6	·	·	·
Cc1ccc(C2NC(=NCc3ccccc3)Nc3nc(C)cc(=O)n32)cc1 (stereo not drawn)	-1	9	0	7.6*	0	17*	-1	-1
COc1cc(OC)cc(C(=O)Nc2ccc(-n3cnnn3)c(C)c2)c1	-11	·	0	-1	7	·	·	·
COc1ccc(CC(N)c2csc(NC(=O)c3ccc(OC)cc3)n2)cc1 (stereo not drawn)	·	17	·	0	-3	·	·	·
COc1cc(OC)c(OC)cc1/C=N/Nc1nc2ccccc2[nH]1	54*	5	0	8.7*	-3	18*	6	31*
Cc1cccc(C2NC(=O)c3ccccc3N2)c1 (stereo not drawn)	·	21	·	0	3	·	·	·
CCc1cc(=O)oc2cc(C)cc(OCC(=O)NC(Cc3c[nH]c4ccc(O)cc34)C(=O)O)c12 (stereo not drawn)	0	·	0	6.6*	2	9.7*	7	4
Cc1cc(C)nc(NS(=O)(=O)c2ccc(NC(=O)CSc3ncn[nH]3)cc2)n1	2	11	0	0	-5	·	·	·
O=C(CCCSc1nc2ccccc2[nH]1)NCc1ccc(Cl)cc1	9	·	0	43*	-2	68*	-5	30*
Cc1nnc(NCc2cccc(Cl)c2)c2ccccc12	11	·	0	12*	-2	19*	3	13
CC(=O)Oc1ccc(/C=C(\NC(=O)c2cccc(Br)c2)C(=O)Nc2ccc(C(=O)O)cc2)cc1	-1	5	0	6.2*	-3	12*	-2	10
CCOc1ccc(CN2CCN(Cc3cc4ccccc4[nH]3)CC2CCO)cc1 (stereo not drawn)	·	·	·	14*	3	26*	5	13
Cc1nn(-c2ccccc2)c2sc(C(=O)NCc3ccc4c(c3)OCO4)cc12	·	·	·	·	-5	·	·	·
NC(=S)NNc1cc(Cl)cc(Cl)c1	0	1	0	8.1*	-2	18*	1	10
O=Cc1ccc(-c2ccc([N+](=O)[O-])cc2Cl)o1	·	5	·	6.5*	-3	12*	-4	7
C(=N\Nc1nc2ccccc2[nH]1)/c1cccc2nccnc12	27	52*	0	5.9*	-5	9.9*	96*	25*
SMILES	AHR act	H9c2 TAG inh	Efflux pump inh	TbMetRS inhib	SMARCA2 activ	TbMetRS confirm	Jurkat cytotox	Tb MetRS inh FP
COc1ccccc1NC(=S)N1CCc2cc(OC)c(OC)cc2C1	10	-5	0	0	-1	·	·	·
CCCC(=O)N1CCCC1(C)C(=O)Nc1ccc(-n2cccc2)cc1 (stereo not drawn)	·	7	·	0	-2	·	·	·
CCN(C(=O)[C@@H](C)[C@@H](O)c1ccc2ccccc2c1)c1ccccc1	·	·	·	·	-2	·	·	·
Fc1ccc(F)c(Cn2ccc3ccc(-c4ccc5ccn(Cc6cc(F)ccc6F)c5c4)cc32)c1	·	·	·	·	-2	·	·	·
Cc1ccc(NC(=O)CN(C)C(=O)Cc2ccc(Cl)cc2Cl)cc1	5	·	0	54*	-4	67*	-2	42*
CNC(=O)COC(=O)c1ccc(Cl)c(S(N)(=O)=O)c1	3	-5	0	6.4*	-1	3	-5	3
O=C(Nc1ccc(Cl)cc1)Nc1csc([N+](=O)[O-])c1	8	-28	0	12*	-7	22*	73*	22*
O=C(Nc1ccc(Cl)cc1)Nc1ccccc1CC[N+](=O)[O-]	67*	-16	0	37*	-1	66*	4	30*
O=[N+]([O-])c1ccc(OCc2cnc(Cl)s2)c([N+](=O)[O-])c1	3	-5	0	6.7*	1	18*	1	16
S=c1nc(-c2sccc2OCc2ccc(Cl)cc2Cl)[nH][nH]1	31	10	0	8.6*	-1	13*	1	0
O=C(CCc1nc2ccccc2c(=O)[nH]1)OCCOc1ccc(Cl)cc1	0	-3	0	16*	0	30*	5	19*
COc1ccc(C(=O)N/C(=C\c2ccc3c(c2)OCO3)C(=O)NCCc2nc3ccccc3[nH]2)cc1	0	·	-1	6.9*	-1	11*	1	7
CCOC(=O)c1nnn2c1nc(N1CCOCC1)c1ccccc12	0	6	0	0	-1	·	·	·
CN(CCC(=O)Nc1ccc(Cl)cc1)Cc1ccccc1	-1	·	0	14*	-4	31*	8	15
COc1ccc(/C=C(\C#N)c2nc3ccccc3[nH]2)cc1O	·	·	·	1	7	·	·	·
COc1ccc(-c2coc3c(C(=O)NCCN(C)C)cccc23)c(C)c1	·	-2	·	0	-4	·	·	·
Fc1ccccc1NC(=S)NCCc1cccc(Cl)c1	·	-6	0	6.0*	-1	17*	6	9
